Test results as given in ChEMBL document CHEMBL4477185, “Anacardic Acids from Knema hookeriana as Modulators of Bcl-xL/Bak and Mcl-1/Bid Interactions” (J Nat Prod, 2016).
The source made the active and inactive calls. No cut-off for these calls is given here.

How the values were obtained:
Bcl-xL/BAK = Bcl-xL/BAK (Homo sapiens, UniProt Q07817); experiment: Inhibition of His-tagged Bcl-xL/5-carboxyfluorescein-Bak (unknown origin) after 1 hr by fluorescence polarization assay; type: protein assay
How it was run: (§1)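 Fluorescence polarization competition: a small molecule competes with a fluorescent-tagged BH3 peptide (Bak for Bcl-xL, Bid for Mcl-1) for binding to the anti-apoptotic protein. Run in triplicate.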

[1] = target: Induced myeloid leukemia cell differentiation protein Mcl-1/BH3-interacting domain death agonist (Homo sapiens, UniProt Q07820); experiment: Inhibition of His-tagged Mcl-1/5-carboxyfluorescein-Bid (unknown origin) after 1 hr by fluorescence polarization assay; type: protein assay; how it was run: as §1
Induced myeloid leukemia cell differentiation protein Mcl-1/BH3-interacting domain death agonist, sequence (Q07820 whole entry, one chain of several, the tested form may be a part): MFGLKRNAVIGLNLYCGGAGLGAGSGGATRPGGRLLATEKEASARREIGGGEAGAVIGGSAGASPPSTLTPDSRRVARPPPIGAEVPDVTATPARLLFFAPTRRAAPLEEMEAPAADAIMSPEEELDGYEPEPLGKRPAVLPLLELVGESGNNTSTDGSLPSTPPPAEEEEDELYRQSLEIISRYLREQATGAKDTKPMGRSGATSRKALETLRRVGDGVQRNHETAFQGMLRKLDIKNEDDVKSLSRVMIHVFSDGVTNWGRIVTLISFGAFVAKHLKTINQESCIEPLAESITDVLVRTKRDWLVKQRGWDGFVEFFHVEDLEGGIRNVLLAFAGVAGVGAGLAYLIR

HCT-116 = experiment: Cytotoxicity against human HCT116 cells assessed as decrease in cell viability after 72 hrs by resazurin dye based fluorescence assay; type: functional
[2] = target: T1, BH3-interacting domain death agonist (Homo sapiens) (UniProt P55957); experiment: Binding affinity to Bid (unknown origin) assessed as micelles formation at 0.25 to 5 equivalent by 1H NMR spectra analysis
T1 sequence (whole entry): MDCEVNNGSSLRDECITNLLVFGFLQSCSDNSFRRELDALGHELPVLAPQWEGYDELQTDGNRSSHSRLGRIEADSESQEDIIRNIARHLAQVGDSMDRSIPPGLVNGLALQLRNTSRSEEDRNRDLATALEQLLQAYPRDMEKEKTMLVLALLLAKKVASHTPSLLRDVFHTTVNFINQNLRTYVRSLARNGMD

[3] = target: T1, BH3-interacting domain death agonist (Homo sapiens); experiment: Binding affinity to Bid (unknown origin) at 2 equivalent assessed as interaction at Asp16/Ser17/Met18/Asp19 and Arg20 residues by 2D 1H-1H TOCSY analysis
[4] = target: T1, BH3-interacting domain death agonist (Homo sapiens); experiment: Binding affinity to Bid (unknown origin) assessed as induction of chemical shift perturbations by NMR titration method
[5] = target: Bcl-2-like protein 1 (Homo sapiens) (UniProt Q07817); experiment: Binding affinity to Bcl-XL (unknown origin) assessed as effect on protein HN resonances at 1.5 equivalent by HSQC 1H-15N NMR spectroscopy
Bcl-2-like protein 1 (Homo sapiens), sequence (Q07817 whole entry): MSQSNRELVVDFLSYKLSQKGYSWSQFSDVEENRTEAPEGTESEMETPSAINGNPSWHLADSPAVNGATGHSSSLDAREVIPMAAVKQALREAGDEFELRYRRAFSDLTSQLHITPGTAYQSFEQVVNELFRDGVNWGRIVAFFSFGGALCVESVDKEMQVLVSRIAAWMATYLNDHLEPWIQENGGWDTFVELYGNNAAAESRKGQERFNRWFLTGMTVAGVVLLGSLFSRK
How it was run: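 Ligand titration into Bcl-xL, followed by 1H-15N HSQC spectra recorded on an 800 MHz spectrometer with a 5 mm z-gradient TCI cryoprobe.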

[6] = target: Induced myeloid leukemia cell differentiation protein Mcl-1 (Homo sapiens) (UniProt Q07820); experiment: Binding affinity to Mcl-1 (unknown origin) assessed as effect on protein HN resonances at 1.5 equivalent by HSQC 1H-15N NMR spectroscopy
Induced myeloid leukemia cell differentiation protein Mcl-1 (Homo sapiens), sequence (Q07820 whole entry): as the sequence (Q07820 whole entry, one chain of several, the tested form may be a part) above

Bcl-xL/BAK, sequence (Q07817 whole entry): as the sequence (Q07817 whole entry) above
Bcl-xL/BAK, sequence (Q16611 whole entry, further chain): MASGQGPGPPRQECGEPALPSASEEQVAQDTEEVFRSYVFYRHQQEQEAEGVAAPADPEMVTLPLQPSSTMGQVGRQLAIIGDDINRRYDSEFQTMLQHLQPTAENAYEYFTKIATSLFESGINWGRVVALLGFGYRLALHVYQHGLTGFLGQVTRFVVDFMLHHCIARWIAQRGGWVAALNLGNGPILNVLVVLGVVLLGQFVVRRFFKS

| Structure (SMILES) | Ki (Bcl-xL/BAK) [µM] | Ki [1] [µM] | Activity (HCT-116) | Activity [2] | Activity [3] | Activity [4] | Activity [5] | Activity [6] |
| --- | --- | --- | --- | --- | --- | --- | --- | --- |
| CCCCCCCCCCCCCc1cccc(O)c1 | > 23 | > 33 |  |  |  |  |  |  |
| CCCCCCCCCc1cccc(O)c1C(=O)O | > 23 | 17.7 | inactive |  |  |  |  |  |
| CCCCCCCCCCCc1cc(O)cc(O)c1C(C)=O | > 23 | > 33 |  |  |  |  |  |  |
| CCCC/C=C\CCCCCc1cccc(O)c1C(=O)O | 3.2 | 5.8 | inactive |  |  |  |  |  |
| CCCC/C=C\CCCCCCCc1cccc(O)c1 | > 23 | > 33 |  |  |  |  |  |  |
| CCCCCCCCCCCCCc1cccc(O)c1C(=O)O [GINKGOLIC ACID 13:0] | 0.2 | 0.2 | inactive | Dose-dependent effect | Active | Active | inactive | inactive |
| CCCCCCCCCCCc1cccc(O)c1C(=O)O | 1.2 | 0.7 | inactive |  |  |  |  |  |
| CCCC/C=C\CCCCCc1cc(O)cc(O)c1C(C)=O | > 23 | > 33 |  |  |  |  |  |  |
| CCCC/C=C\CCCCCCCc1cccc(O)c1C(=O)O | 0.3 | 0.2 | inactive |  |  |  |  |  |
| O=C(O)c1c(O)cccc1CCCCCCCCc1ccccc1 | 16.3 | 3.7 | inactive |  |  |  |  |  |
| CC(C)=CCC[C@@H](C)[C@H]1C=C[C@@]2(C(=O)O)[C@H](CC(C)=C[C@@H]2/C=C(\C)C2CCC(C(=O)O)CC2)C1 (some centres undefined) [MEIOGYNIN A] | 2.6 |  |  |  |  |  |  |  |
| CCCC/C=C\CCCCCCCc1cc(O)cc(O)c1C(C)=O | > 23 | > 33 |  |  |  |  |  |  |
